An excerpt weighted towards active compounds, which were near 1.2% of everything screened.
S1P4 antag: antagonists of human S1P4 receptor | O95977 | S1P4-expressing cells, antagonist mode, reporter read-out | inhibition, % at 4.98 µM | 220,000 compounds, 0.26% hits | AID 1510; in the data active means inhibition above about 29%
Target sequence (O95977 whole entry, looked up): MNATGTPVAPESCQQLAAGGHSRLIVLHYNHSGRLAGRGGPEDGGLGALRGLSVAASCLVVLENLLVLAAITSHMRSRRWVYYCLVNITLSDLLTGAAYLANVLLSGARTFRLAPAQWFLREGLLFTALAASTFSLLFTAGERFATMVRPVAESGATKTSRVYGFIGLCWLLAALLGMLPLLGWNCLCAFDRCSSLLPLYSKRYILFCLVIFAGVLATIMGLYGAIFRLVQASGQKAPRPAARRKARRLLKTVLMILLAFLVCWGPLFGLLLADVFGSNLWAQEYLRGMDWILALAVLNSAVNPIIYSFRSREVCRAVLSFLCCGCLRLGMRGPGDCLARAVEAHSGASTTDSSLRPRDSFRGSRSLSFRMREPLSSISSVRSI
S1P4 agonist: human S1P4 receptor agonism; O95977; activation, % at 4.98 µM; 220,000 compounds, 0.35% hits; S1P4-expressing cell line, agonist reporter assay; in the data active means activation above about 11%
Biofilm kill mix: mixture kills Candida albicans biofilm cells; C. albicans biofilm persisters + clotrimazole, fluorescence viability; primary screen in compound mixtures of four per well; inhibition, % at 7.6 µM; 120,000 compounds, 0.02% hits; AID 1242;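 active means inhibition above 30.3% in the primary screen of four-compound pools, then above 30% when the compound was retested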;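 further: compounds exposed to preformed 24 h biofilms for 48 h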
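Test system: C. albicans biofilms. Buffer or medium: RPMI/MOPS medium, pH 7.0. Timing: 48 h compound exposure at 37 °C. Technique: Alamar Blue fluorescence. Evaluation: percent inhibition of biofilm viability.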
S1P3 antagonist: blocks the human S1P3 receptor | Q99500 | CHO S1P3 NFAT-BLA reporter, FRET fluorescence, antagonist mode | inhibition, % at 4.98 µM | 170,000 compounds, 0.27% hits | AID 485;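 active means inhibition above the plate cutoff, the mean inhibition of test wells on that plate plus 3 SD, cut at about 28% in these data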;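 further: cells challenged with S1P at its EC80 of 0.8 µM; blue over green emission ratio from cleaved BLA substrate after 4 h stimulation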
Rad51 HR inh: blocks human Rad51 in homologous recombination. Q06609. hRad51 DNA strand exchange, fluorescence dequenching. inhibition, % at 10 µM. 200,000 compounds, 0.085% hits;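 active means inhibition above 40% at the single screening dose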
Target sequence (Q06609 whole entry, looked up): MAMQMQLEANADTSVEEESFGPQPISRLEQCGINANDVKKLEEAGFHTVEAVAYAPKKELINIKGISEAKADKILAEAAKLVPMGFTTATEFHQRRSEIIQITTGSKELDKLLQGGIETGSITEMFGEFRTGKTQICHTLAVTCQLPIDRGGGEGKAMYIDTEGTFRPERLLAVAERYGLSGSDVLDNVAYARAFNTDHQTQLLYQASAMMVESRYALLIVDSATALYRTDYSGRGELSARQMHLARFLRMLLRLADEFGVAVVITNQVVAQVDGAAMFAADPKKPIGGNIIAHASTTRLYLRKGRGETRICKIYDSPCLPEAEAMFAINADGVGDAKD
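Material: human Rad51–ssDNA filaments; Probe or stimulus: labelled 47-mer dsDNA for strand exchange; Doses: single 10 µM dose; Incubation: 37 °C 15-min filament assembly, 30-min compound preincubation, 15-min exchange; Technique: FRET fluorescence dequenching, excitation 485 nm, emission 520 nm; Measure: Fluorescence-based percent inhibition, control- and blank-normalised; Benchmarks: plate control and blank wells.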
HMGR II inh: blocks class II HMG-CoA reductase of Enterococcus faecalis; inhibition, % at 10 µM; 190,000 compounds, 0.41% hits; AID 1066; purified E. faecalis HMGR, NADPH absorbance 340 nm kinetic;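 active means inhibition above a set limit, the median over all tested compounds plus 3 SD, cut at about 9.5% in these data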;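 further: enzyme runs in reverse so mevalonate oxidation gives rising NADPH absorbance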
S1P4 agonist cf: confirmation of human S1P4 receptor agonists; 740 compounds, 7% hits; S1P4 agonist cell-based reporter assay; shares compounds with S1P4 agonist; AID 1523; activation, % at 4.98 µM; in the data active means activation above about 12%
S1P1 agonist: counter-screen for S1P4 agonists: agonists of human S1P1 | shares compounds with S1P4 agonist | S1P1 agonist cell-based assay, activation | activation, % at 4.98 µM | 740 compounds, 4% hits; in the data active means activation above about 21%
S1P4 antag conf: human S1P4 antagonism, confirmation. shares compounds with S1P4 antag. S1P4-expressing cell line, antagonist mode, reporter read-out. inhibition, % at 4.98 µM. 520 compounds, 71% hits. AID 1524; in the data active means inhibition above about 30%
S1P1 antag: human S1P1 antagonism as S1P4 antagonist counter-screen. shares compounds with S1P4 antag. cell-based S1P1 antagonist counterscreen, inhibition. inhibition, % at 4.98 µM. 520 compounds, 37% hits. AID 1564; in the data active means inhibition above about 40%;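 further: receptor stimulated with S1P near its EC80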
A number is an active result; i = inactive; nt = not tested or not shown.

SMILES | S1P4 antag | S1P4 agonist | Biofilm kill mix | S1P3 antagonist | Rad51 HR inh | HMGR II inh | S1P4 agonist cf | S1P1 agonist | others
CCOC(=O)CSc1ccc(-c2nc3cc(C)c(C)cc3[nH]2)cn1 | i | i | nt | nt | i | i | nt | nt
CCOc1ccc2c(c1)C(C)=CC(C)(C)N2C(=O)Nc1ccccc1 | i | i | nt | nt | i | i | nt | nt
N#CCCN(/N=C/c1cccnc1)C1=NS(=O)(=O)c2ccccc21 | i | 47.1 | i | i | i | i | i | i
O=c1c(Cl)c(Cl)cnn1Cc1nnc(-c2ccc(Cl)cc2)o1 | 36.7 | i | i | i | i | i | nt | nt | S1P4 antag conf=68.1;S1P1 antag=i
Cn1c(=O)c2c(=O)cc(N)[nH]c2n(C)c1=O | i | i | i | i | i | nt | nt | nt
COc1ccccc1NC(=O)CCCc1nc(-c2ccc(OC)c(OC)c2)no1 | i | i | i | i | i | i | nt | nt
CN1CCN(Cc2c(C#N)c3ccccc3n2C)CC1 | i | i | nt | i | i | i | nt | nt
CCN(CC)c1ccc(-c2n[nH]c(=S)n2-c2ccccc2)cc1 | i | 12 | i | i | i | i | i | i
CCNC(=S)N/N=C/c1cc(C)ccc1C | i | i | i | i | i | i | nt | nt
Cc1ccc(NS(=O)(=O)c2cc(OCC(N)=O)c(C)cc2Cl)cc1C | i | i | i | nt | i | i | nt | nt
CN(C)S(=O)(=O)N1CCC(C(=O)O)(c2ccccc2)CC1 | i | i | nt | i | i | i | nt | nt
CN(C)S(=O)(=O)N1CCN(Cc2ccccc2)CC1 | i | i | nt | nt | i | i | nt | nt
Cc1ccc(NC(=O)CN(C)C(=O)CCCN2C(=O)c3ccccc3C2=O)cc1 | i | 38 | nt | i | i | i | i | i
CC(C)(C)c1ccc(C(=O)N2CCC(C(=O)NCc3ccncc3)CC2)cc1 | i | 16.4 | nt | i | i | i | i | i
Cc1cc(OC(=O)CNC(=O)OC(C)(C)C)c2c(C)cc(=O)oc2c1 | i | 48 | nt | i | i | i | i | i
Cc1ccc(Cl)cc1NC(=O)COC(=O)C1CC1 | i | i | i | i | i | i | nt | nt
CN(Cc1ccccc1)c1ccc2nnc(-c3ccccc3)n2n1 | i | i | i | i | nt | i | nt | nt
O=c1c2[nH]c3ccccc3c2ncn1CCC1=CCCCC1 | i | 17 | nt | i | i | i | i | i
COc1ccc(NC(=O)c2cnc3sccn3c2=O)cc1 | i | i | nt | i | i | i | nt | nt
CCC1CCCCN1C(=S)Nc1ccc(OC(F)F)cc1 (stereo not drawn) | i | 12.5 | i | i | i | i | i | i
CCOc1cc(CNCCSc2nnnn2C)cc(Br)c1OCc1ccc(F)cc1 | i | 40.6 | i | i | i | i | i | i
CCN(CC(=O)NC(C)C)C(=O)c1ccc(Cl)cc1 | i | 18.2 | i | i | i | i | i | i
CC(=O)Oc1ccc(N2C(=O)C3C4C=CC(CO)(O4)C3C2=O)cc1 (stereo not drawn) | i | i | nt | nt | i | i | nt | nt
CCOc1ccc(N2CC(C(=O)Nc3ccc(N4CCOCC4)cc3)CC2=O)cc1 (stereo not drawn) | i | i | i | nt | i | i | nt | nt
CN1C(=O)NC(NC(=O)C2CCCCC2)(C(F)(F)F)C1=O (stereo not drawn) | i | i | nt | i | nt | i | nt | nt
SMILES | S1P4 antag | S1P4 agonist | Biofilm kill mix | S1P3 antagonist | Rad51 HR inh | HMGR II inh | S1P4 agonist cf | S1P1 agonist | others
CC(=O)COc1ncnc2c(Cl)cc(Cl)cc12 | i | i | i | i | i | i | nt | nt
N=c1n(CCN2CCOCC2)c2ccccc2n1CC(=O)c1ccc(Cl)c(Cl)c1 | i | i | nt | i | i | i | nt | nt
CC(C)(C)c1ccc(C(=O)N2CCN(c3nc4ccccc4o3)CC2)cc1 | i | i | nt | nt | i | i | nt | nt
O=S(=O)(c1ccc(Cl)cc1)N1CCN(c2nc(-c3cccs3)nc3ccccc23)CC1 | i | 15.4 | i | i | i | i | i | i
Cc1cc(NCc2ccccn2)nc2ccccc12 | i | i | nt | nt | i | i | nt | nt
Cc1nc2sc3c(c2c(=O)n1NC(=O)CCBr)CCCC3 | i | i | i | i | i | i | nt | nt
O=C(O)C1CCCN1c1nc(C(F)(F)F)nc2ccccc12 (stereo not drawn) | i | i | i | i | nt | i | nt | nt
COc1cc(NC(=S)N2CCN(c3ccccn3)CC2)cc(OC)c1OC | i | i | i | i | nt | i | nt | nt
COc1ccc2cc3cc(C(=O)NCc4ccc5c(c4)OCO5)oc3nc2c1 | i | i | nt | i | nt | i | nt | nt
COc1ccccc1/C=C(/CC(=O)NCc1ccc(F)cc1)c1nc2ccccc2s1 | i | 63 | i | i | i | i | i | i
Cc1oc2c(c1C(=O)NCc1cccnc1)C(=O)c1ccccc1C2=O | 89.7 | i | i | i | nt | i | nt | nt | S1P4 antag conf=116.1;S1P1 antag=107.4
Cc1ccc(Nc2cc(C)c3ccc(O)cc3n2)cc1C | 74.6 | 11.2 | i | i | i | nt | i | i | S1P4 antag conf=80.3;S1P1 antag=i
CCOC(=O)c1nc(NCCc2ccccc2)sc1C | i | 30 | i | i | i | 11 | i | i
NC(=O)C1CCN(C2CC(=O)N(Cc3cccs3)C2=O)CC1 (stereo not drawn) | i | 28.0 | nt | nt | i | i | i | i
CCN(N)C(=S)Nc1ccc(F)cc1 | i | 32.9 | i | i | i | i | i | i
COCCCNC(=O)C1CCN(C(=O)Nc2ccc(Cl)cc2)CC1 | i | 61 | nt | i | i | i | i | i
C1CCN(c2nc3nonc3nc2NCC2CCOCC2)CC1 | i | i | i | i | i | i | nt | nt
Nc1c2c(nc3ccn(-c4ccccc4)c(=O)c13)CCCCC2 | i | i | nt | i | i | i | nt | nt
CC(=O)N1/C(=C/c2ccc(N(C)C)cc2)C(=O)c2ccccc21 | 30.3 | i | i | i | i | i | nt | nt | S1P4 antag conf=91.3;S1P1 antag=91.5
CC(=O)S[C@@H]1CC2=CC(=O)CC[C@]2(C)[C@H]2CC[C@@]3(C)[C@@H](CC[C@@]34CCC(=O)O4)[C@H]12 | nt | nt | nt | nt | i | nt | nt | nt
COc1cccc(OCC(=O)NNC(=O)Cc2cccs2)c1 | i | i | i | i | i | i | nt | nt
CCc1cccc(CC)c1NC(=O)COC(=O)c1ccc2c(c1)S(=O)(=O)c1ccccc1C2=O | i | 12.1 | i | i | i | i | i | i
CN(Cc1cc2ccccc2[nH]c1=O)C(=O)c1cccs1 | i | i | i | i | i | i | nt | nt
COCCNC(=S)N1CCc2cc(OC)c(OC)cc2C1COc1cc(C)cc(C)c1 (stereo not drawn) | i | 18 | i | i | i | i | i | i
CN(C)c1ccc(/C=N/n2c(-c3ccccc3Br)n[nH]c2=S)cc1 | i | i | i | i | i | nt | nt | nt
Cc1nnc(SCc2nnc(-c3cccs3)o2)n1C1CCCCC1 | i | i | i | i | i | i | nt | nt
N=c1n(CCN2CCCC2)c2ccccc2n1CC(O)c1ccc(Cl)c(Cl)c1 (stereo not drawn) | 38.1 | 55.0 | i | i | i | i | i | i | S1P4 antag conf=71.2;S1P1 antag=59.8

Assay outcomes: PubChem BioAssay, several laboratories
